Data: ChEMBL document CHEMBL4371006, “Discovery of N-[4-(Quinolin-4-yloxy)phenyl]benzenesulfonamides as Novel AXL Kinase Inhibitors” (J Med Chem, 2018)

Experiments:
[1] = biological target: T1, Tyrosine-protein kinase receptor UFO (Homo sapiens, UniProt P30530); test: Inhibition of AXL (unknown origin) phosphorylation after 1 hr by ELISA
T1 sequence (P30530 whole entry): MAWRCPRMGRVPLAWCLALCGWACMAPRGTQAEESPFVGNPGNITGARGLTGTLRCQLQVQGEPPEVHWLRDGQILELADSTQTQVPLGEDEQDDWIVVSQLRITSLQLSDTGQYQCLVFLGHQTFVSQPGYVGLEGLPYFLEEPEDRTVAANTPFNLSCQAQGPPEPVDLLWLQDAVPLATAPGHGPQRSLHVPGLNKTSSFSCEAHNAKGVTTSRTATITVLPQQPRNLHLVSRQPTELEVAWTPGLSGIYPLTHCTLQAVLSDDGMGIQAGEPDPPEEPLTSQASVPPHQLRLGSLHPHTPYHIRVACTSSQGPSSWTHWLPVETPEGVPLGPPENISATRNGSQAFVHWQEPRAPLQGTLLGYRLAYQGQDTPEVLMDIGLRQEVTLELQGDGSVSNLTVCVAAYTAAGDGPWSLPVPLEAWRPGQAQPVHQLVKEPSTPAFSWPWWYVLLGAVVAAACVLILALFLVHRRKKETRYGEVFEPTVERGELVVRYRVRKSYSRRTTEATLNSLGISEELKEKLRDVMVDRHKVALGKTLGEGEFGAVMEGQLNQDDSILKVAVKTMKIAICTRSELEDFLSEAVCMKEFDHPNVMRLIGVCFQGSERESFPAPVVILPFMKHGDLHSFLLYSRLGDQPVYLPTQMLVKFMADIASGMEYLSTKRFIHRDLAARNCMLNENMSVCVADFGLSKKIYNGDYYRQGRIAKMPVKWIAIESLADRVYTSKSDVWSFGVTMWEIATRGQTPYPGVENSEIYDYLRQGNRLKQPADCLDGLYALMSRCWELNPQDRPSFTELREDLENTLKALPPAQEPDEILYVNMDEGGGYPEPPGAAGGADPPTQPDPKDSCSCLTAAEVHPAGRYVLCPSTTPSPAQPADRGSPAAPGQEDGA

[2] = biological target: Tyrosine-protein kinase receptor UFO (Homo sapiens) (UniProt P30530); test: Inhibition of AXL (unknown origin) using fluorescence labeled peptide as substrate at 10 uM by IMAP assay relative to control
How it was run: (§1)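 IMAP fluorescence-polarization kinase assay at 10 µmol/L compound, run in triplicate by a contract lab. A fluorescently labeled substrate peptide is phosphorylated, then nanoparticles carrying trivalent metal bind the phosphopeptide and slow its rotation. Read-out is fluorescence polarization, expressed as percent inhibition.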

[3] = biological target: Tyrosine-protein kinase receptor UFO (Homo sapiens) (UniProt P30530); test: Inhibition of AXL (unknown origin) using biotinylated peptide as substrate at 10 uM by TR-FRET assay relative to control
[4] = biological target: T2, Hepatocyte growth factor receptor (Homo sapiens, UniProt P08581); test: Inhibition of c-MET (unknown origin) using fluorescence labeled peptide as substrate at 10 uM by IMAP assay relative to control; how it was run: as §1
T2 sequence (P08581 whole entry): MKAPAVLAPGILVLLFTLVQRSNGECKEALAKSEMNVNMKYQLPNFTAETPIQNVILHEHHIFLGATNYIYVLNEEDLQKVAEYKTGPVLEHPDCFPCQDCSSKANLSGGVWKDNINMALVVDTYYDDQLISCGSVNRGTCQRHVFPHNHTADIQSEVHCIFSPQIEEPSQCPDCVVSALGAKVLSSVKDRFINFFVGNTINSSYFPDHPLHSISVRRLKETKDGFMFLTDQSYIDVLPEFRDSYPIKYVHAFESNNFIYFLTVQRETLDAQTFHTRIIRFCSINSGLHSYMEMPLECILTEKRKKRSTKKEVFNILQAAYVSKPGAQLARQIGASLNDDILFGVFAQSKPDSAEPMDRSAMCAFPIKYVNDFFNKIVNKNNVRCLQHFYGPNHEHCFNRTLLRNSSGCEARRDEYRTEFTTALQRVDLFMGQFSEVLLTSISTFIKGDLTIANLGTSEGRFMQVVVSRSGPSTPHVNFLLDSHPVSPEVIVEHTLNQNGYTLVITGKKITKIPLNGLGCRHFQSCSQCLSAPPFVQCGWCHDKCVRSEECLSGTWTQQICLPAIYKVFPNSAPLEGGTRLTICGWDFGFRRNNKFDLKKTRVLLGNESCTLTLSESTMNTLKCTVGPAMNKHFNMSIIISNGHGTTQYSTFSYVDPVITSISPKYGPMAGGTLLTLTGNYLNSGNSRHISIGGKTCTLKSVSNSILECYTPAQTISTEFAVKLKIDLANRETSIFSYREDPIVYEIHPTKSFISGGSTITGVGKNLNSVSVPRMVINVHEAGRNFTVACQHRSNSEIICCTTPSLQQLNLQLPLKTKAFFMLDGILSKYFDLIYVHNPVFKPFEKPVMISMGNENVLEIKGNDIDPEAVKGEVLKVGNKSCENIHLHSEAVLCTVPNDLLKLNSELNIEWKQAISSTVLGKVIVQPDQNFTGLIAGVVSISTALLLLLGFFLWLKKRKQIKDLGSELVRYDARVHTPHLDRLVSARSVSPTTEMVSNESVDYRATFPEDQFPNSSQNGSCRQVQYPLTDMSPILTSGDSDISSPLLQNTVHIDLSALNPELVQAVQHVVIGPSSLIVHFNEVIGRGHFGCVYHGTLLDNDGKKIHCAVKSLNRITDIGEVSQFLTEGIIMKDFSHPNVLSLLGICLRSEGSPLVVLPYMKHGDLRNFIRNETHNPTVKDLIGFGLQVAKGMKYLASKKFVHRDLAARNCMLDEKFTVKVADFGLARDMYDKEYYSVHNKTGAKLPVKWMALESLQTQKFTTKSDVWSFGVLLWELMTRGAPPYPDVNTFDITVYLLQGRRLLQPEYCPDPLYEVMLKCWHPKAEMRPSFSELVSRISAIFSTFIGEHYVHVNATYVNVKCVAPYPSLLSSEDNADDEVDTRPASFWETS

[5] = biological target: T2, Hepatocyte growth factor receptor; test: Inhibition of c-MET (unknown origin) using biotinylated peptide as substrate at 10 uM by TR-FRET assay relative to control
[6] = biological target: T3, Proto-oncogene tyrosine-protein kinase Src (Homo sapiens, UniProt P12931); test: Inhibition of SRC (unknown origin) using fluorescence labeled peptide as substrate at 10 uM by IMAP assay relative to control; how it was run: as §1
[7] = biological target: T3, Proto-oncogene tyrosine-protein kinase Src; test: Inhibition of SRC (unknown origin) using biotinylated peptide as substrate at 10 uM by TR-FRET assay relative to control
[8] = biological target: Tyrosine-protein kinase ABL1 (Homo sapiens) (UniProt P00519); test: Inhibition of ABL (unknown origin) using fluorescence labeled peptide as substrate at 10 uM by IMAP assay relative to control
How it was run: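 IMAP fluorescence-polarization kinase assay: fluorescently labelled substrate peptide phosphorylated, then captured by trivalent-metal nanoparticles, slowing rotation. Compound at 10 µM, triplicates, percent inhibition reported.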

[9] = biological target: Mast/stem cell growth factor receptor Kit (Homo sapiens) (UniProt P10721); test: Inhibition of cKIT (unknown origin) using fluorescence labeled peptide as substrate at 10 uM by IMAP assay relative to control; how it was run: as §1
Chain of Mast/stem cell growth factor receptor Kit (Homo sapiens) (P10721 whole entry): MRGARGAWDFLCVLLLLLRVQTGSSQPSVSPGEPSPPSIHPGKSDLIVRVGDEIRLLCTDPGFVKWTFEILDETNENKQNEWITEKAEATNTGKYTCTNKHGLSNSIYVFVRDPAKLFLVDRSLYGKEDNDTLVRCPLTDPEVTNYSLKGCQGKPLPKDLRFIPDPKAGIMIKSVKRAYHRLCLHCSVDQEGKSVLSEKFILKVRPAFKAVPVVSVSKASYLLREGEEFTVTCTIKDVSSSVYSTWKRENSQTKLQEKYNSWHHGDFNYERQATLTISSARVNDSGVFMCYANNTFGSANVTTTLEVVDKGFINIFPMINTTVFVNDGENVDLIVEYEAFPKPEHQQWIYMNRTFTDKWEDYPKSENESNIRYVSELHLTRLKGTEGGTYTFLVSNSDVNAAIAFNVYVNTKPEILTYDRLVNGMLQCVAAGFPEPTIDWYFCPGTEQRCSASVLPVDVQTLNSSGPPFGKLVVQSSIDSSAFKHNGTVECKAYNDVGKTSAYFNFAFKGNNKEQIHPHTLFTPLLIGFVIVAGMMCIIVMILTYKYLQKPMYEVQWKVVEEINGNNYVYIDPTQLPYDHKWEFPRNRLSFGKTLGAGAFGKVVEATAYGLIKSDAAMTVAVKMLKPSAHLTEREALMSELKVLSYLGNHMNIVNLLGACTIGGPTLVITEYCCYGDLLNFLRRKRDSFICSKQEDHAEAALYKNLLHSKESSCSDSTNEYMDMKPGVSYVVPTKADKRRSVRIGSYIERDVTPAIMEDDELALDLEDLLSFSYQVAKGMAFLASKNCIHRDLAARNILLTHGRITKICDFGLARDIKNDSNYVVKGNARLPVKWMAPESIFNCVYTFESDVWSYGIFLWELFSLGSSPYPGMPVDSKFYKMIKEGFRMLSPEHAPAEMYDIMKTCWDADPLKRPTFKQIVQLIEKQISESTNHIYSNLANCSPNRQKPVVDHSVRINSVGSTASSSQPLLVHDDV

[10] = biological target: Angiopoietin-1 receptor (Homo sapiens) (UniProt Q02763); test: Inhibition of TIE2 (unknown origin) using fluorescence labeled peptide as substrate at 10 uM by IMAP assay relative to control; how it was run: as §1
Chain of Angiopoietin-1 receptor (Homo sapiens) (Q02763 whole entry): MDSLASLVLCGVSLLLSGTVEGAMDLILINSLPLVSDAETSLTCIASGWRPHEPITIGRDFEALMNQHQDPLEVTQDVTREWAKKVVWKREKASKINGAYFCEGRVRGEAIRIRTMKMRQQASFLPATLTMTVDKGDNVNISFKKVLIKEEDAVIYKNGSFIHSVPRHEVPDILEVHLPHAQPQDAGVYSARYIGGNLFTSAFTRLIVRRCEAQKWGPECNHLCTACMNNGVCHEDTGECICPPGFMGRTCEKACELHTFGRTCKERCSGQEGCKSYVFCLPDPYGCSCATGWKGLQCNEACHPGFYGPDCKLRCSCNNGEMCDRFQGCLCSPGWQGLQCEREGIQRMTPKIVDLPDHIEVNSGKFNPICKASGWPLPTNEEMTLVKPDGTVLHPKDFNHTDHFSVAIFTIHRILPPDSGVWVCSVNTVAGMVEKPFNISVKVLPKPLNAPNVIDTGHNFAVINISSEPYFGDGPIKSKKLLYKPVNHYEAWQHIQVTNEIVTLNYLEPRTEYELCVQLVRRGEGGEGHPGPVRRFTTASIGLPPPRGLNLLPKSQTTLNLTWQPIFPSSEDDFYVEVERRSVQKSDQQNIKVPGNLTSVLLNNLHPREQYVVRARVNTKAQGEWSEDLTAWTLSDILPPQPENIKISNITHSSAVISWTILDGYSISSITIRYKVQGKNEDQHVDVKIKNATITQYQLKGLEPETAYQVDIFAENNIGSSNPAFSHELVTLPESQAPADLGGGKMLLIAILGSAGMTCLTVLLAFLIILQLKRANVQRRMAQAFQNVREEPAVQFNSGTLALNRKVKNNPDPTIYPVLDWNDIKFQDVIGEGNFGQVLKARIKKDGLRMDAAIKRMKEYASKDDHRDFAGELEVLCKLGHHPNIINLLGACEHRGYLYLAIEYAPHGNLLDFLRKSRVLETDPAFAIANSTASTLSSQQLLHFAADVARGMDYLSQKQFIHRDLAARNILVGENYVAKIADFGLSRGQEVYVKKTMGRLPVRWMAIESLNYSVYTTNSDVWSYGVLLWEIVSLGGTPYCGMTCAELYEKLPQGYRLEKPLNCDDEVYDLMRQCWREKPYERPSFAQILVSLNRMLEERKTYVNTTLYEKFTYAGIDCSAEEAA

[11] = biological target: Platelet-derived growth factor receptor beta (Homo sapiens) (UniProt P09619); test: Inhibition of PDGFRbeta (unknown origin) using fluorescence labeled peptide as substrate at 10 uM by IMAP assay relative to control; how it was run: as §1
[12] = biological target: Platelet-derived growth factor receptor beta (Homo sapiens) (UniProt P09619); test: Inhibition of PDGFRbeta (unknown origin) using biotinylated peptide as substrate at 10 uM by TR-FRET assay relative to control
[13] = biological target: T4, Aurora kinase A (Homo sapiens) (UniProt O14965); test: Inhibition of AurA (unknown origin) using fluorescence labeled peptide as substrate at 10 uM by IMAP assay relative to control; how it was run: as §1
T4 sequence (whole entry): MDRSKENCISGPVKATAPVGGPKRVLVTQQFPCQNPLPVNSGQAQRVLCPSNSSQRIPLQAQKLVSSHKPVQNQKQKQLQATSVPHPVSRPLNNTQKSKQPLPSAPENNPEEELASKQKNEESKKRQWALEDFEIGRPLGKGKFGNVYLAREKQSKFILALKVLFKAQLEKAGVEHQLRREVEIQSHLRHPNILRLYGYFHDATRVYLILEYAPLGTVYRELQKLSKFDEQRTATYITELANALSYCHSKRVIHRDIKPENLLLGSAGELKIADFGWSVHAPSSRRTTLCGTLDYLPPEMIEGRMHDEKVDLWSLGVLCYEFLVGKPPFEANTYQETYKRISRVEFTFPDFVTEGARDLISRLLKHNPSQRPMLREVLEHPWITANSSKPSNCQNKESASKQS

[14] = biological target: T4, Aurora kinase A (Homo sapiens); test: Inhibition of AurA (unknown origin) using biotinylated peptide as substrate at 10 uM by TR-FRET assay relative to control
[15] = biological target: T1, Tyrosine-protein kinase receptor UFO; test: Inhibition of AXL (unknown origin)
[16] = biological target: T3, Proto-oncogene tyrosine-protein kinase Src; test: Inhibition of SRC (unknown origin)
[17] = biological target: T2, Hepatocyte growth factor receptor; test: Inhibition of c-MET (unknown origin)
[18] = biological target: Epidermal growth factor receptor (Homo sapiens, UniProt P00533); test: Inhibition of wild type EGFR (unknown origin)
Chain of Epidermal growth factor receptor (P00533 whole entry): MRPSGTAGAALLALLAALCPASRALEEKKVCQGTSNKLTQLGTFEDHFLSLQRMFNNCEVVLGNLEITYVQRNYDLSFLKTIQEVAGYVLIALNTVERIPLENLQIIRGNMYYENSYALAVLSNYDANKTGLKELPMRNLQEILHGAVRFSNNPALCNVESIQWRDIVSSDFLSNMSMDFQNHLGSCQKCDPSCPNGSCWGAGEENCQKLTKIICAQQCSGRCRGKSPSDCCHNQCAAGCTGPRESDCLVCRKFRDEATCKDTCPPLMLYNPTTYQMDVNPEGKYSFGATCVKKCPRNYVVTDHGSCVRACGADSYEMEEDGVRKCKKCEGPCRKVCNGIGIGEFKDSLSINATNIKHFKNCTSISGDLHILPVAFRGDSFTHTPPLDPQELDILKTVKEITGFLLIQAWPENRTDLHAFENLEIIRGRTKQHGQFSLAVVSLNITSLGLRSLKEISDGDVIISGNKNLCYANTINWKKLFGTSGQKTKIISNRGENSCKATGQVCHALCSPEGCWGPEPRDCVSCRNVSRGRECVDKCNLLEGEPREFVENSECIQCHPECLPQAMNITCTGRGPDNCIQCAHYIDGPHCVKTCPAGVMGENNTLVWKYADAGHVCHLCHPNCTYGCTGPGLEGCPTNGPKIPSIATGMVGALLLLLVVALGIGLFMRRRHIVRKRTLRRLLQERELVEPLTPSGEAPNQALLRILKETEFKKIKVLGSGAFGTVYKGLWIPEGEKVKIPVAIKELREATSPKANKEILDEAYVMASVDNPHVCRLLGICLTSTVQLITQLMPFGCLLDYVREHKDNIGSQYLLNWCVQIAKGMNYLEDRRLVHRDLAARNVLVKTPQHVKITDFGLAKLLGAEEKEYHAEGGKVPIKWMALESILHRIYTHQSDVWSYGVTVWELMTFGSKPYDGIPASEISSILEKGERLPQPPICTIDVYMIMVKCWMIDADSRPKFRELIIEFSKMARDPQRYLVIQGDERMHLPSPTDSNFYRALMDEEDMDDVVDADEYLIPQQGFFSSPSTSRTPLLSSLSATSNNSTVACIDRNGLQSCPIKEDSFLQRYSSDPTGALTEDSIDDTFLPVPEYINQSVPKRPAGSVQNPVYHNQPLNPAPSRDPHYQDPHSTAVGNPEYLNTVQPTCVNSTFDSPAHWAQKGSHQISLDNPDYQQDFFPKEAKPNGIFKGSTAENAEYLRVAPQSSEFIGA

MDA-MB-231 = test: Antimigratory activity against human MDA-MB-231 cells after 3.5 hrs by microscopy based Boyden chamber assay; type: functional, cell-based; conditions: MDA-MB-231, 3.5 h
How it was run: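 Modified Boyden chamber: MDA-MB-231 cells plated in 0.1% FCS medium, migrating through 8 µm pore membrane toward 1% FCS chemoattractant for 3.5 h; transmigrated cells counted microscopically in at least 5 random fields per well.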

[19] = Ratio of IC50 for antimigratory activity against human MDA-MB-231 cells after 3.5 hrs by microscopy based Boyden chamber assay to IC50 for inhibition of AXL (unknown origin)
[20] = Selectivity ratio of compound effect for anti-invasive activity against human MDA-MB-231 cells to IC50 for AXL (unknown origin) phosphorylation

IC50 [1] [nM] | Efficacy [2] [%] | Efficacy [3] [%] | Efficacy [4] [%] | Efficacy [5] [%] | Efficacy [6] [%] | Efficacy [7] [%] | Efficacy [8] [%] | Efficacy [9] [%] | Efficacy [10] [%] | Efficacy [11] [%] | Efficacy [12] [%] | Efficacy [13] [%] | Efficacy [14] [%] | IC50 [15] [nM] | IC50 [16] [nM] | IC50 [17] [nM] | IC50 [18] [nM] | IC50 (MDA-MB-231) [nM] | Compound | Ratio IC50 [19] | other results
35 | 83 to 100 | 83 to 100 | 83 to 100 | 83 to 100 | 83 to 100 | 83 to 100 | 83 to 100 | 83 to 100 | 83 to 100 | 83 to 100 | 83 to 100 | 83 to 100 | 83 to 100 | 35 | 44 | 127 | 178 | 1500 | COc1cc2c(Oc3ccc(NS(=O)(=O)c4c(F)cccc4F)cc3F)ccnc2cc1OCCCN1CCN(C)CC1 | >50 | Selectivity ratio [20]: 2 - 6
27 | 83 to 100 | 83 to 100 | 83 to 100 | 83 to 100 | 83 to 100 | 83 to 100 | 83 to 100 | 83 to 100 | 83 to 100 | 83 to 100 | 83 to 100 | 83 to 100 | 83 to 100 | 27 | 88 | 358 | 149 | 2500 | COc1cc2c(Oc3ccc(NS(=O)(=O)c4cc(F)ccc4F)cc3F)ccnc2cc1OCCCN1CCN(C)CC1 | >50 | Selectivity ratio [20]: 2 - 6
21 | 83 to 100 | 83 to 100 | 83 to 100 | 83 to 100 | 83 to 100 | 83 to 100 | 83 to 100 | 83 to 100 | 83 to 100 | 83 to 100 | 83 to 100 | 83 to 100 | 83 to 100 | 21 | 544 | 488 | 281 | 4600 | COc1cc2c(Oc3ccc(NS(=O)(=O)c4ccccc4C(F)(F)F)cc3F)ccnc2cc1OCCCN1CCN(C)CC1 | >50 | Selectivity ratio [20]: 2 - 6

Compound | IC50 [1] [nM] | Efficacy [2] [%] | Efficacy [3] [%] | Efficacy [4] [%] | Efficacy [5] [%] | Efficacy [6] [%] | Efficacy [7] [%] | Efficacy [8] [%] | Efficacy [9] [%] | Efficacy [10] [%] | Efficacy [11] [%] | Efficacy [12] [%] | Efficacy [13] [%] | Efficacy [14] [%] | IC50 [15] [nM] | IC50 [16] [nM] | IC50 [17] [nM] | IC50 [18] [nM] | IC50 (MDA-MB-231) [nM] | Ratio IC50 [19] | other results
COc1cc2c(Oc3ccc(NS(=O)(=O)c4cc(F)ccc4F)cc3F)ccnc2cc1OCCCN1CCCC(C)C1 (centres undefined) | 28 | 83 to 100 | 83 to 100 | 83 to 100 | 83 to 100 | 83 to 100 | 83 to 100 | 83 to 100 | 83 to 100 | 83 to 100 | 83 to 100 | 83 to 100 | 83 to 100 | 83 to 100 | 28 | 113 | 1310 | 1130 | 3300 | >50 | Selectivity ratio [20]: 2 - 6
